Experimental data from ChEMBL document CHEMBL3286267, “Discovery of MK-4409, a Novel Oxazole FAAH Inhibitor for the Treatment of Inflammatory and Neuropathic Pain” (ACS Med Chem Lett, 2014).
In brackets after ≈: the same amount, converted by molar mass.

Key:
[1] = test system: Rattus norvegicus; experiment: Dose normalized AUC in rat at 1 mg/kg, iv and 1 to 2 mg/kg, po; format: ADME, organism-based; settings: in vivo
Outline: (§1)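 Rat PK given 1 mg/kg iv in DMSO/PEG400/H2O 20/60/20 and 2 mg/kg po in either Imwitor/Tween 1/1 or PEG400/Tween80/H2O 40/10/50. Half-life, clearance, volume of distribution, dose-normalized AUC (AUCN) and oral bioavailability were derived.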

[2] = Half life in rat at 1 mg/kg, iv and 1 to 2 mg/kg, po; format: ADME, organism-based; settings: in vivo; outline: as §1
[3] = Volume of distribution at steady state in rat at 1 mg/kg, iv and 1 to 2 mg/kg, po; format: ADME, organism-based; settings: in vivo, read-out: Vdss; outline: as §1
[4] = Solubility in fasted state simulated intestinal fluid; format: ADME
[5] = molecular target: Voltage-gated inwardly rectifying potassium channel KCNH2 (Homo sapiens, UniProt Q12809); experiment: Displacement of [35S]MK-499 from human ERG
Voltage-gated inwardly rectifying potassium channel KCNH2, sequence (Q12809 whole entry): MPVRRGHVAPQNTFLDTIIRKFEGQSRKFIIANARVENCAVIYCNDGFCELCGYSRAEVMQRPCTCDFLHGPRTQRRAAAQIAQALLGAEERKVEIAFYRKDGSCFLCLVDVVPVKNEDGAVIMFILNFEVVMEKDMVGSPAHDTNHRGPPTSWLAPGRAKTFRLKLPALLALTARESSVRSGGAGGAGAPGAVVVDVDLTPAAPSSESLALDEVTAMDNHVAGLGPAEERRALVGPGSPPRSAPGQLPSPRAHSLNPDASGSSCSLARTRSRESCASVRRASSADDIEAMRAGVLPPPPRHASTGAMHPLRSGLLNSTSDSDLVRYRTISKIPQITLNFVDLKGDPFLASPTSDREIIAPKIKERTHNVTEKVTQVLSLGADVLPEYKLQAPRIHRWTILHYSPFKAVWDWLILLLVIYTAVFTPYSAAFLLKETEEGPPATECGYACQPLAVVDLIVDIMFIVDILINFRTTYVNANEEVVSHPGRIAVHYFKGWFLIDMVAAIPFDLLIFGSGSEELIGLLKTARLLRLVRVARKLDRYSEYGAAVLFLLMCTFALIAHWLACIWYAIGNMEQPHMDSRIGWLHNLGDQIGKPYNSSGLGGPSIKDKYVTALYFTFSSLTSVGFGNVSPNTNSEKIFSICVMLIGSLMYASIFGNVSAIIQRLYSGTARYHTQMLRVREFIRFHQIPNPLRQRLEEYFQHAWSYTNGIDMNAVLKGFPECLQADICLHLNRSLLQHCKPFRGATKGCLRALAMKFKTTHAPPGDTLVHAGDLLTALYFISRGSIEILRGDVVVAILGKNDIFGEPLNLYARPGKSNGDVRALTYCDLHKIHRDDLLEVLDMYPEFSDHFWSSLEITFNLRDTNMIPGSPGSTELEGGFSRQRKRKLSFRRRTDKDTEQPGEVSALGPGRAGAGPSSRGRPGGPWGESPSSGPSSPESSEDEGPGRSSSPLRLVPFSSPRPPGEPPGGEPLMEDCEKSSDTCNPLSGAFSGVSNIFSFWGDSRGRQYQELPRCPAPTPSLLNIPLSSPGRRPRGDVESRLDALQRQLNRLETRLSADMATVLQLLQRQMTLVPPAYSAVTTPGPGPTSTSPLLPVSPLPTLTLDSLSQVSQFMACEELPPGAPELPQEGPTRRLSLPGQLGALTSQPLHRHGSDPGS
Outline: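 hERG K+ channel binding assay measuring displacement of the radiolabelled channel blocker [35S]MK-499. Values are averages of at least three duplicates.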

[6] = Inhibition of human vesicular monoamine transporter
Outline: (§2)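 In vitro assays, with values reported as the average of at least three duplicates.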

[7] = Clearance in rat at 1 mg/kg, iv and 1 to 2 mg/kg, po; format: ADME, organism-based; settings: in vivo; outline: as §1
[8] = Bioavailability in rat at 1 mg/kg, iv and 1 to 2 mg/kg, po; format: ADME, organism-based; settings: in vivo; outline: as §1
[9] = molecular target: T1, Fatty-acid amide hydrolase 1 (Rattus norvegicus, UniProt P97612); experiment: Inhibition of rat FAAH lysate using AMCAA as substrate by fluorescence assay; outline: as §2
T1 sequence (P97612 whole entry): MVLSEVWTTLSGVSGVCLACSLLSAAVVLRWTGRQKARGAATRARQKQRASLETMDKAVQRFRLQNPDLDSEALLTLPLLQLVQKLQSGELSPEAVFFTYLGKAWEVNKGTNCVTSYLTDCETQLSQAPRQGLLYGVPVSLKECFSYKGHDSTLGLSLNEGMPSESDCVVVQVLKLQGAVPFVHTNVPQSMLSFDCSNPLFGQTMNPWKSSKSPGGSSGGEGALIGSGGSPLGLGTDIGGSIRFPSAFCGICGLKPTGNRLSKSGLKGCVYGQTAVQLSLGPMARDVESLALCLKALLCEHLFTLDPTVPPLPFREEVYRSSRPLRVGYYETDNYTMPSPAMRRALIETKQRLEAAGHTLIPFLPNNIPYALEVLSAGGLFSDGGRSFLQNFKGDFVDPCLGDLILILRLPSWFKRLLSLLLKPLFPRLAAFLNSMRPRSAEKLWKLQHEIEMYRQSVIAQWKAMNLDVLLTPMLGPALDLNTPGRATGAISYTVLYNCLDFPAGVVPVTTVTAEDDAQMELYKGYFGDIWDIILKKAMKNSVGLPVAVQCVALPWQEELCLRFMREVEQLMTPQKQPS

[10] = molecular target: T2, Fatty-acid amide hydrolase 1 (Homo sapiens, UniProt O00519); experiment: Inhibition of human FAAH lysate using AMCAA as substrate by fluorescence assay; outline: as §2
T2 sequence (O00519 whole entry): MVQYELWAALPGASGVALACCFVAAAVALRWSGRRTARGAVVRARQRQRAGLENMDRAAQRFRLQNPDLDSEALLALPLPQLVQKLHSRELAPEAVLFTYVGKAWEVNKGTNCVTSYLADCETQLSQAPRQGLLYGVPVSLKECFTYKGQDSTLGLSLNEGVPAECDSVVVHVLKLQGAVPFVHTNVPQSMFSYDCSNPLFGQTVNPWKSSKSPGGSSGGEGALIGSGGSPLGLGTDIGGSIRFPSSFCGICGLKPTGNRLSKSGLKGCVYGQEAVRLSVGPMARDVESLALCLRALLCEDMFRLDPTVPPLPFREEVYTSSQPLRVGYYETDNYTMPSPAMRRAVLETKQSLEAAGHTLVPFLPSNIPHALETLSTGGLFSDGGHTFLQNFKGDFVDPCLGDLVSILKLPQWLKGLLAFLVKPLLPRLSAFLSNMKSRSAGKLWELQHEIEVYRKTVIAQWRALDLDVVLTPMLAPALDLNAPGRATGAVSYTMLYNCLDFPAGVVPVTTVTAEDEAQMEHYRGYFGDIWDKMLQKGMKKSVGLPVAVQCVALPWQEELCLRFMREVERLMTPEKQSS

[11] = test system: Rattus norvegicus; experiment: Analgesic activity in Sprague-Dawley rat complete Freund's adjuvant-induced inflammatory pain model assessed as reversal of mechanical allodynia at 30 mg/kg, po single dose measured after 1 hr; format: functional
Outline: (§3)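 Inflammatory pain induced in rats by intraplantar injection of complete Freund's adjuvant into the hind paw. Mechanical allodynia was assessed at 1 and 3 h after a single oral dose. For each rat, percent reversal = (postdose – predose)/(preinjury – predose), averaged over n = 6.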

[12] = Clearance in rat at 1 mg/kg, iv and 2 mg/kg, po; format: ADME, organism-based; settings: in vivo; outline: as §1
[13] = Volume of distribution at steady state in rat at 1 mg/kg, iv and 2 mg/kg, po; format: ADME, organism-based; settings: in vivo, read-out: Vdss; outline: as §1
[14] = test system: Rattus norvegicus; experiment: Analgesic activity in Sprague-Dawley rat complete Freund's adjuvant-induced inflammatory pain model assessed as reversal of mechanical allodynia at 30 mg/kg, po single dose measured after 3 hrs; format: functional; outline: as §3
[15] = Half life in rat at 1 mg/kg, iv and 2 mg/kg, po; format: ADME, organism-based; settings: in vivo; outline: as §1
[16] = Bioavailability in rat at 1 mg/kg, iv and 2 mg/kg, po; format: ADME, organism-based; settings: in vivo; outline: as §1
[17] = test system: Rattus norvegicus; experiment: Dose normalized AUC in rat at 1 mg/kg, iv and 2 mg/kg, po; format: ADME, organism-based; settings: in vivo; outline: as §1

Structure (SMILES) | AUC/dose [1] [µM·kg·h/mg] | half-life [2] [h] | Vd [3] [L/kg] | solubility [4] [µg/mL] | Ki [5] [µM] | EC50 [6] [µM] | clearance [7] [mL/min/kg] | bioavailability [8] [%] | IC50 [9] [µM] | IC50 [10] [µM] | Activity [11] [%] | clearance [12] [mL/min/kg] | Vd [13] [L/kg] | Activity [14] [%] | half-life [15] [h] | bioavailability [16] [%] | AUC/dose [17] [µM·kg·h/mg]
CS(=O)(=O)c1ccc(-c2nn(-c3ccc(F)cc3)cc2Sc2ccc(Cl)cc2)cc1 | 1.06 | 1.79 | 8.4 | 3 (≈ 6.54 µM) | 0.637 | 0.363 | 34 | 100 | 0.006 |  |  |  |  |  |  |  | 
Clc1ccc(Sc2c[nH]nc2-c2ccc3c(c2)OCCO3)cc1 |  |  |  |  | 1.54 |  |  |  | 0.125 | 0.119 |  |  |  |  |  |  | 
Clc1ccc(Sc2cn(-c3ccccc3)nc2-c2ccc3c(c2)OCCO3)cc1 |  |  |  |  | > 30 |  |  |  | 0.008 | 0.027 |  |  |  |  |  |  | 
Clc1ccc(Sc2cn(-c3cccnc3)nc2-c2ccc(-c3ncon3)cc2)cc1 |  |  |  | 27 (≈ 62.5 µM) | 5.21 | 0.137 |  |  | 0.0048 | 0.013 | 49 | 34 | 7.8 | 62 | 2.57 | 35 | 0.39
CS(=O)(=O)c1ccc(-c2nc(-c3ccccc3)oc2Sc2ccc(Cl)cc2)cc1 |  |  |  |  | 28.5 |  |  |  | 0.006 | 0.013 |  |  |  |  |  |  | 
